The chains are these.
B1: tRNA (parent)
chain: GUUCCGUUGGCGUAAUGGUAACGCGUCUCCCUCCUAAGGAGAAGACUGCGGGUUCGAGUCCCGUACGGAACG

Variants at the floor of the assay were thinned out.

In the data set the parent is B1. Briefly: yeast fitness relative to wild type (ratio to wild type); higher = fitter; tRNA-Arg(CCU), competitive growth, 37 C, YPD. Put shortly: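 Start and end populations of a pooled competition were compared by 100-nucleotide paired-end sequencing of gene amplicons. The Saccharomyces cerevisiae strains carried tRNA-Arg(CCU) gene variants at the native genomic locus, synthesised with a 3% per-site mutation rate at 69 sites, and competed in YPD at 37°C for 24 hours in six parallel replicates. Darwinian fitness relative to wild type was based on the change in genotype frequencies. Genotypes required ≥ 100 starting reads, and estimates < 0.5 were set to 0.5.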
Regarding C5U U32C, the yeast fitness amounted to 0.892.

Turning to U2A A37U A70C, the yeast fitness is 0.688.

Consider A57U A69G, for which the yeast fitness is 0.665.

Regarding U3C C5A C66U, the yeast fitness was found to be 0.605.

Take C49G G63C A69U: the yeast fitness was 0.651.

C5U U7A U35A A36U A45U C60G: the yeast fitness is not above 0.5.

As for U19A C27G G63C, the yeast fitness came to 0.754.

As to C31A C49U, the yeast fitness is 0.867.

A20C A43C C49A U54A G58A C60A: the yeast fitness is not above 0.5.

With A21C U28A G68A, the yeast fitness was not above 0.5.

Turning to A14G G41A A70G, the yeast fitness is 0.638.

In the case of G12C A15U C24A G48C C61U, the yeast fitness was not above 0.5.

With G10A A42C A43C A70U, the yeast fitness was not above 0.5.

As for C22G C30U U54C, the yeast fitness was determined as 0.554.

With C24G C31U C61A, the yeast fitness is not above 0.5.

As for C22A C24A, the yeast fitness amounted to 0.54.

For C27G U28G A36G U64C, the yeast fitness was not above 0.5.

Regarding G44A C60U C62G, the yeast fitness was 0.596.

On to A20U C60A, for which the yeast fitness came out at 0.609.

As to C11U C55U U59C A65C, the yeast fitness is not above 0.5.

On to U19A A20C A21G C30G A43G C55G, for which the yeast fitness is not above 0.5.

As to A20C C24U C27G C49A U53C C62G, the yeast fitness is not above 0.5.

In the case of C22G C31G C66U, the yeast fitness is 0.64.

G10C C55U U59A: the yeast fitness is not above 0.5.

With G50A C60A, the yeast fitness turned out to be 0.581.

Turning to G38C G48C G63C, the yeast fitness was 0.574.

For the variant U19A A36C G51C U59A, the yeast fitness is not above 0.5.

In the case of U28A C30U A37C G41C, the yeast fitness turned out to be 0.542.

Take A45C A65C: the yeast fitness stood at 0.683.

Regarding A42G C55U, the yeast fitness stood at 0.688.

As for U8G U16C A21U C22A U28G, the yeast fitness is not above 0.5.

G6A C34A A40U U64A: the yeast fitness was not above 0.5.

With C22A A40C G50C G67C, the yeast fitness was not above 0.5.

On to G12A G18A U19C C55U A57C G58C G63A, for which the yeast fitness is not above 0.5.

On to C24G A36G A65U G68C, for which the yeast fitness is not above 0.5.

Regarding C11A U16A C29G A42C G51A, the yeast fitness is not above 0.5.

Regarding G17C U26C C46U A65C, the yeast fitness was not above 0.5.

On to C5A C30A G44A, for which the yeast fitness amounted to 0.584.

For the variant C22G C31U U64C, the yeast fitness is 0.748.

In the case of A15C A43G C46A G68A, the yeast fitness was not above 0.5.

C11A C27U C33U U35C: the yeast fitness was determined as 0.634.

For the variant C5G G17A C22U U28C C46U G58A, the yeast fitness is not above 0.5.

As to C5A A15C C29U C46U U53A, the yeast fitness was 0.52.

For the variant A20C A21U C30U C31A G63A, the yeast fitness stood at 0.628.

As for G58C C66U, the yeast fitness amounted to 0.982.

With U32C G51A, the yeast fitness worked out at 0.851.

Regarding C4A C30A A40G G48A, the yeast fitness was not above 0.5.

Regarding G23A C29U C60U A65U, the yeast fitness was not above 0.5.

On to C24U C46A A69G, for which the yeast fitness was 0.996.

As to U3C C62U, the yeast fitness was 0.904.

On to G18A A21U U32A C62G A65G, for which the yeast fitness is not above 0.5.

For the variant C11G A42U A65G C66G G68A, the yeast fitness was not above 0.5.

In the case of A15C C34G C60U, the yeast fitness is not above 0.5.

In the case of G18C C29U C34U A36G G58C, the yeast fitness is not above 0.5.

Turning to G39C C46A C60G, the yeast fitness is not above 0.5.

C29G C34U: the yeast fitness was found to be 0.561.

As to C27U C33U C66U, the yeast fitness was found to be 0.536.

In the case of A14G G50U G67C, the yeast fitness is not above 0.5.

On to U2G G9C A70G, for which the yeast fitness came to 0.585.

For the variant C5A U16C U59G, the yeast fitness was not above 0.5.

With A14U U26A, the yeast fitness turned out to be 0.694.

C55A A65C: the yeast fitness stood at 0.603.

Consider G12A G58C, for which the yeast fitness was determined as 0.935.

A14C A65U: the yeast fitness was determined as 0.62.

For the variant C46U G48C C62U, the yeast fitness is 1.03.

Turning to U3A C29G G50A, the yeast fitness is not above 0.5.

With C4G U8C G48C, the yeast fitness was 0.568.

Turning to G52C A70C, the yeast fitness is 0.715.

C33G: the yeast fitness is 0.743.

Regarding C22G C27G U59C C62U G68U, the yeast fitness was determined as 0.529.

C5U A14G G51A A65C: the yeast fitness was not above 0.5.

For G10C C11G C31U U35C U54A, the yeast fitness is not above 0.5.

Regarding U16A U35C, the yeast fitness is 0.91.

With C11G G12C A20C C24G A37G G68A A69C, the yeast fitness was not above 0.5.

With U13A C24G G25A G39C A40C G51C A69U A70C, the yeast fitness is not above 0.5.

Take C22G A45C G52C A57U: the yeast fitness came to 0.549.

Regarding U2A C31A A57G, the yeast fitness stood at 0.555.

As to A20C G52C, the yeast fitness turned out to be 0.583.

In the case of U7A G17C C24G C29A G58C A69C, the yeast fitness was not above 0.5.

Take U19G A37G A65U A69U: the yeast fitness was not above 0.5.

Take G12A C55U: the yeast fitness came to 0.908.

As to C11U A21G C29G C61G, the yeast fitness was not above 0.5.

Turning to U3A C27U A37G G41C U64C A70C, the yeast fitness was not above 0.5.

On to G48C A70G, for which the yeast fitness was determined as 0.901.

With A37U C49U C61G, the yeast fitness is not above 0.5.

For C5G C24A, the yeast fitness was 0.96.

C5A C22A G50C G58A A69C: the yeast fitness was found to be 0.607.

For the variant C4A U7A U8A C60A, the yeast fitness was not above 0.5.

Turning to U26C C61U, the yeast fitness stood at 0.956.

In the case of U3A U7A U32C G41A, the yeast fitness is not above 0.5.

Regarding C30A A42C G58A, the yeast fitness is not above 0.5.

With U16C G18A C34G G39A C62G, the yeast fitness is not above 0.5.

With C11A U53A C62G, the yeast fitness was not above 0.5.

Take A40U C61G G68C A70G: the yeast fitness is not above 0.5.

With U8C G63C, the yeast fitness turned out to be 0.778.

Take C4A G12C: the yeast fitness stood at 0.679.

As for A15U A57C, the yeast fitness was found to be 0.637.

Take C22U C24U G51C: the yeast fitness is not above 0.5.

Consider U54C G56A, for which the yeast fitness was 0.788.

C24G A40U: the yeast fitness was found to be 0.542.

Regarding C11G C30A G44C G52C U64G, the yeast fitness was not above 0.5.

With U3A C5A G23A G68U, the yeast fitness is 0.816.

In the case of C4U C34G, the yeast fitness was determined as 0.768.

In the case of U7A C27A C66U, the yeast fitness is not above 0.5.

Take G10A C34U G39C: the yeast fitness was not above 0.5.

In the case of C49A G52C, the yeast fitness was 0.527.

C5U C24G C62G G68C: the yeast fitness was not above 0.5.

Regarding G12A G52A U59A A69C A70C, the yeast fitness is not above 0.5.

For the variant G17A C24U C31G A65U, the yeast fitness is not above 0.5.

Consider U47C C60G, for which the yeast fitness turned out to be 0.651.

Consider C5A U8C A14G A21G A45C G56C, for which the yeast fitness was not above 0.5.

For C5G A20C C33U C62G, the yeast fitness is not above 0.5.

Take U8G A20U G44C: the yeast fitness turned out to be 0.558.

Regarding C4A A14U C34G A65U, the yeast fitness was not above 0.5.

Consider G23C C24A C30G A40U U47A G51C C66A A69U, for which the yeast fitness stood at 0.525.

G25A G56C: the yeast fitness turned out to be 0.711.

U26C A43G: the yeast fitness amounted to 1.01.

As to U8G G18C A37G A40G, the yeast fitness was determined as 0.546.

Consider A20C C61U A69U, for which the yeast fitness is 0.61.

As for G9C C24U U26G C62G A70U, the yeast fitness was not above 0.5.

On to G6A G17C C31A A36U G56A, for which the yeast fitness was 0.632.

Regarding C34G U47A G67A, the yeast fitness was not above 0.5.

Regarding C33U C34A G50A C62U A70C, the yeast fitness was not above 0.5.

With C34G G52A C62U, the yeast fitness came to 0.6.

G17C A20C: the yeast fitness turned out to be 0.54.

For the variant C11G A15U A65C, the yeast fitness worked out at 0.544.

On to G41A C60A C61U A69U, for which the yeast fitness was not above 0.5.

Take U8A A36U C55G U59C: the yeast fitness came to 0.579.

C5A A14G C29G C55U A70U: the yeast fitness was not above 0.5.

On to G6A C24U C49U C61G C66U A69U, for which the yeast fitness is not above 0.5.

With G9C C33U, the yeast fitness came to 0.536.

Consider U2G G10C G56C A69U, for which the yeast fitness was not above 0.5.

Regarding U28G A43G A45G C49U A57U, the yeast fitness was not above 0.5.

With G10A G17C C30G C33G C61A, the yeast fitness was found to be 0.556.

As for C29A G50C, the yeast fitness is 0.553.

For C30A U35C A36G A42C C60U C61U, the yeast fitness was not above 0.5.

Turning to U7A A43G, the yeast fitness amounted to 0.679.

On to U2C C27U U28G C33G A36G, for which the yeast fitness came to 0.544.

As for G44C C49U U64G G67A, the yeast fitness was determined as 0.512.

Take C31U C46U G51A: the yeast fitness came to 0.968.

For G23U A57U, the yeast fitness was 0.614.

As to A15C C22A C31A G38C G58C, the yeast fitness came to 0.542.

On to G12C A45U C62G A65G, for which the yeast fitness was determined as 0.604.

Take C22A C27G G38C A43C C66U A69G: the yeast fitness is not above 0.5.

As to C30U G38C G63A A70G, the yeast fitness is not above 0.5.

For the variant C31G C55G A65G, the yeast fitness was not above 0.5.

G9C C27U A36G A42U: the yeast fitness is 0.76.

With U13G A40C C49G U53A, the yeast fitness was not above 0.5.

As for C27U G38A C55A, the yeast fitness was not above 0.5.

As for G52A G56U, the yeast fitness came out at 0.554.

For C4U C29A, the yeast fitness is 0.691.

With G25A U28G G58A C66G, the yeast fitness came out at 0.61.

In the case of C5G G17A G18A, the yeast fitness is 0.553.

As for U2G U16G C27A A36C G51A, the yeast fitness turned out to be 0.536.

On to A36U C66U, for which the yeast fitness was 0.686.

Turning to C30A C60A C62A, the yeast fitness is not above 0.5.

Take C31U G48A C55U G63C: the yeast fitness was 0.595.

Turning to C24U C27G C55G G68A, the yeast fitness stood at 0.526.

For the variant A14U A15G C34G, the yeast fitness was not above 0.5.

Consider C11A U16C G18C A20G A45C A57C G68C, for which the yeast fitness was not above 0.5.

On to A14C G44C, for which the yeast fitness came to 0.577.

In the case of C27G C31G A43C, the yeast fitness was 0.545.

On to C4G C31U G48C, for which the yeast fitness is 0.647.

Consider G9A G12C C31A C33G A43C A69U A70C, for which the yeast fitness is not above 0.5.

For the variant U26G G52A, the yeast fitness stood at 0.816.

Regarding C5G C29G A43C G52A G67A, the yeast fitness is not above 0.5.

For the variant U26C C62A, the yeast fitness came out at 0.762.

For the origin of these results see the RNAGym collection of RNA variant scans (doi:10.1126/science.aae0568).
